Laboratory results from PMC5679172 (The Journal of Experimental Medicine, 2017).

Tests used:
Assay type in all cases: cell-based, mouse
[1] = tested on: LPS-induced priming; assay: LPS-induced priming in BMDMs; conditions: for LPS-induced TNF-α production or pro–IL-1β expression: BMDMs treated with inhibitor before LPS stimulation
[2] = tested on: potassium efflux; assay: intracellular potassium detection in BMDMs; conditions: LPS-primed Nlrp3−/− BMDMs
In short: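 BMDMs plated overnight and primed with LPS 50 ng/ml for 3 h, then given test compound for 30 min and nigericin for 30 min. […] Intracellular K+ quantified by ICP optical emission spectrometry with yttrium as internal standard.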

[3] = tested on: chloride efflux; assay: intracellular chloride detection in BMDMs; conditions: LPS-primed Nlrp3−/− BMDMs
In short: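 BMDMs plated overnight and primed with LPS 50 ng/ml for 3 h, then given test compound for 30 min and nigericin for 15 min. Cells lysed in water for 15 min at 37°C and spun at 10,000 g for 5 min. Supernatant mixed with MQAE and signal read on a plate reader. Residual extracellular chloride subtracted using a control.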

[4] = tested on: NLRC4 inflammasome; assay: Salmonella infection-induced NLRC4 inflammasome activation in BMDMs; conditions: LPS-primed BMDMs, IL-1β ELISA
In short: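 BMDMs plated at 5 × 10^5/ml and primed next day with LPS 50 ng/ml for 3 h. Test compound added for 30 min, then cells infected with Salmonella typhimurium for 4 h. Supernatant IL-1β measured by ELISA.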

[5] = tested on: AIM2 inflammasome; assay: cytosolic poly; conditions: LPS-primed BMDMs, cytosolic double-stranded DNA poly(dA:dT), IL-1β ELISA
In short: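 BMDMs plated at 5 × 10^5/ml and primed next day with LPS 50 ng/ml for 3 h. Test compound added for 30 min, then poly(dA:dT) (0.5 µg/ml) delivered by lipofection for 4 h. Supernatant IL-1β measured by ELISA.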

Row | SMILES | LPS-induced TNF-α production or pro–IL-1β expression [1] | nigericin-induced potassium efflux (decrease of intracellular potassium) [2] | LPS-induced priming effects ([1]; BMDMs) | nigericin-induced chloride efflux (decrease of intracellular chloride) [3] | NLRC4 inflammasome activation [4] | AIM2 inflammasome activation [5]
1 | Cc1ccc(S(=O)(=O)/C=C/C#N)cc1 [BAY 11-7082] | could suppress |  |  |  |  | 
2 | CC(O)CC(=O)O (stereo not drawn) [BHB, β-hydroxybutyrate] | could suppress | could suppress |  |  |  | 
3 | CC(C)(O)c1coc(S(=O)(=O)NC(=O)Nc2c3c(cc4c2CCC4)CCC3)c1 [MCC950] |  | could not | no effect | could inhibit |  | 
4 | O=C(O)c1ccccc1Nc1cccc(C(F)(F)F)c1 [flufenamic acid] | could suppress | could not |  | blocked |  | 
5 | O=C(/C=C/c1ccc(O)cc1)c1ccc(O)cc1O [isoliquiritigenin] | could suppress |  |  |  |  | 
6 | Cc1cccc(Nc2ccccc2C(=O)O)c1C [mefenamic acid] | could suppress |  |  |  |  | 
7 | C=C1C(=O)O[C@H]2[C@H]1CC/C(C)=C/CC[C@@]1(C)O[C@@H]21 [parthenolide] | could suppress |  |  |  | could also inhibit | could also inhibit
8 | C[S+]([O-])CCCCN=C=S (centres unmarked) [sulforaphane] | could suppress |  |  |  | could also inhibit | could also inhibit
